We go through eight molecules from ChEMBL document CHEMBL1275299, “Synthesis and anti-inflammatory activity of derivatives of coumarino-lignoid, cleomiscosin A and its methyl ether” (2010).

One test in a line: Antiinflammatory activity in Swiss albino mouse macrophage assessed as inhibition of LPS-induced IL-6 production at 10 ug/ml treated 30 mins before LPS challenge measured after 24 hrs by ELISA. It counts as functional. The method in brief:
(§1)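 Peritoneal macrophages from 8-week-old female Swiss albino mice, elicited by i.p. 1% peptone (1 mL) 3 days before harvest and collected by PBS (pH 7.4) lavage, were used at 2 × 10^6 live cells/mL. Cells were kept in RPMI 1640 with 10% heat-inactivated FCS and penicillin/streptomycin at 37 °C, 5% CO2. Adherent cells were kept after 2 h. Compounds were given in DMSO, with a DMSO vehicle control. LPS was 0.5 µg/mL. Cytokines were measured in supernatants by mouse sandwich ELISA kits. n = 4, Student t-test versus vehicle.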
`COc1cc([C@H]2Oc3c(OC)c([N+](=O)[O-])c4ccc(=O)oc4c3O[C@@H]2CO)c([N+](=O)[O-])cc1OC`: the inhibition at 10 µg/mL was determined as 80.2%.

`COc1cc([C@H]2Oc3c(OC)c(Br)c4ccc(=O)oc4c3O[C@@H]2COC(C)=O)ccc1O`: the inhibition at 10 µg/mL was 52.5%.

For the molecule `COc1ccc([C@H]2Oc3c(OC)c(Cl)c4ccc(=O)oc4c3O[C@@H]2CO)cc1OC`, the inhibition at 10 µg/mL was determined as 56.2%.

`COc1ccc([C@H]2Oc3c(OC)c(Br)c4ccc(=O)oc4c3O[C@@H]2CO)cc1OC`: the inhibition at 10 µg/mL was determined as 60%.

For the molecule `COc1cc([C@H]2Oc3c(OC)c([N+](=O)[O-])c4ccc(=O)oc4c3O[C@@H]2CO[N+](=O)[O-])c([N+](=O)[O-])cc1OC`, the inhibition at 10 µg/mL came to 79%.

On to `COc1cc([C@H]2Oc3c(OC)cc4ccc(=O)oc4c3O[C@@H]2COC(C)=O)ccc1O` [DURANTIN A], for which the inhibition at 10 µg/mL was 78.3%.

On to `COc1cc([C@H]2Oc3c(OC)c([N+](=O)[O-])c4ccc(=O)oc4c3O[C@@H]2COC(C)=O)ccc1OC(C)=O`, for which the inhibition at 10 µg/mL is 82%.

A short description of a further test: Antiinflammatory activity in Swiss albino mouse macrophage assessed as inhibition of LPS-induced TNFalpha production at 10 ug/ml treated 30 mins before LPS challenge measured after 24 hrs by ELISA. The class given is functional. The method in brief: as §1
On to `COc1cc([C@H]2Oc3c(OC)c([N+](=O)[O-])c4ccc(=O)oc4c3O[C@@H]2CO)c([N+](=O)[O-])cc1OC`, for which the inhibition at 10 µg/mL came to 78%.

Take `COc1cc([C@H]2Oc3c(OC)c(Br)c4ccc(=O)oc4c3O[C@@H]2COC(C)=O)ccc1O`: the inhibition at 10 µg/mL came to 54.2%.

In the case of `COc1ccc([C@H]2Oc3c(OC)c(Cl)c4ccc(=O)oc4c3O[C@@H]2CO)cc1OC`, the inhibition at 10 µg/mL is 49.6%.

For the molecule `COc1ccc([C@H]2Oc3c(OC)c(Br)c4ccc(=O)oc4c3O[C@@H]2CO)cc1OC`, the inhibition at 10 µg/mL came to 42%.

Regarding `COc1cc([C@H]2Oc3c(OC)c([N+](=O)[O-])c4ccc(=O)oc4c3O[C@@H]2CO[N+](=O)[O-])c([N+](=O)[O-])cc1OC`, the inhibition at 10 µg/mL is 60.6%.

As for `COc1cc([C@H]2Oc3c(OC)cc4ccc(=O)oc4c3O[C@@H]2COC(C)=O)ccc1O` [DURANTIN A], the inhibition at 10 µg/mL was 76.2%.

With `COc1cc([C@H]2Oc3c(OC)c([N+](=O)[O-])c4ccc(=O)oc4c3O[C@@H]2COC(C)=O)ccc1OC(C)=O`, the inhibition at 10 µg/mL is 67.8%.

The nature of the next test: Antiinflammatory activity in Swiss albino mouse macrophage assessed as inhibition of LPS-induced TNFalpha production at 1 ug/ml treated 30 mins before LPS challenge measured after 24 hrs by ELISA. It counts as functional. The method in brief:
as §1
For `COc1cc([C@H]2Oc3c(OC)c([N+](=O)[O-])c4ccc(=O)oc4c3O[C@@H]2CO)c([N+](=O)[O-])cc1OC`, the inhibition at 1 µg/mL is 76.6%.

Regarding `COc1cc([C@H]2Oc3c(OC)c(Br)c4ccc(=O)oc4c3O[C@@H]2COC(C)=O)ccc1O`, the inhibition at 1 µg/mL came out at 54.5%.

`O=C(O)Cc1ccccc1Nc1c(Cl)cccc1Cl` [DICLOFENAC SODIUM]: the inhibition at 1 µg/mL turned out to be 46.5%.

For the molecule `COc1ccc([C@H]2Oc3c(OC)c(Cl)c4ccc(=O)oc4c3O[C@@H]2CO)cc1OC`, the inhibition at 1 µg/mL is 50.2%.

In the case of `COc1ccc([C@H]2Oc3c(OC)c(Br)c4ccc(=O)oc4c3O[C@@H]2CO)cc1OC`, the inhibition at 1 µg/mL was found to be 44.8%.

On to `COc1cc([C@H]2Oc3c(OC)c([N+](=O)[O-])c4ccc(=O)oc4c3O[C@@H]2CO[N+](=O)[O-])c([N+](=O)[O-])cc1OC`, for which the inhibition at 1 µg/mL amounted to 64.8%.

In the case of `COc1cc([C@H]2Oc3c(OC)cc4ccc(=O)oc4c3O[C@@H]2COC(C)=O)ccc1O` [DURANTIN A], the inhibition at 1 µg/mL was 73.3%.

Consider `COc1cc([C@H]2Oc3c(OC)c([N+](=O)[O-])c4ccc(=O)oc4c3O[C@@H]2COC(C)=O)ccc1OC(C)=O`, for which the inhibition at 1 µg/mL came out at 70.5%.

The nature of the next test: Antiinflammatory activity in Swiss albino mouse macrophage assessed as inhibition of LPS-induced IL-6 production at 1 ug/ml treated 30 mins before LPS challenge measured after 24 hrs by ELISA. It counts as functional. The method in brief:
as §1
As to `COc1cc([C@H]2Oc3c(OC)c([N+](=O)[O-])c4ccc(=O)oc4c3O[C@@H]2CO)c([N+](=O)[O-])cc1OC`, the inhibition at 1 µg/mL stood at 86.4%.

As for `COc1cc([C@H]2Oc3c(OC)c(Br)c4ccc(=O)oc4c3O[C@@H]2COC(C)=O)ccc1O`, the inhibition at 1 µg/mL was found to be 60.2%.

With `O=C(O)Cc1ccccc1Nc1c(Cl)cccc1Cl` [DICLOFENAC SODIUM], the inhibition at 1 µg/mL is 51.1%.

As for `COc1ccc([C@H]2Oc3c(OC)c(Cl)c4ccc(=O)oc4c3O[C@@H]2CO)cc1OC`, the inhibition at 1 µg/mL turned out to be 57.5%.

Consider `COc1ccc([C@H]2Oc3c(OC)c(Br)c4ccc(=O)oc4c3O[C@@H]2CO)cc1OC`, for which the inhibition at 1 µg/mL stood at 59.8%.

Consider `COc1cc([C@H]2Oc3c(OC)c([N+](=O)[O-])c4ccc(=O)oc4c3O[C@@H]2CO[N+](=O)[O-])c([N+](=O)[O-])cc1OC`, for which the inhibition at 1 µg/mL is 81.4%.

For `COc1cc([C@H]2Oc3c(OC)cc4ccc(=O)oc4c3O[C@@H]2COC(C)=O)ccc1O` [DURANTIN A], the inhibition at 1 µg/mL was found to be 81.9%.

Consider `COc1cc([C@H]2Oc3c(OC)c([N+](=O)[O-])c4ccc(=O)oc4c3O[C@@H]2COC(C)=O)ccc1OC(C)=O`, for which the inhibition at 1 µg/mL stood at 87.2%.

The next test can be described thus: Antiinflammatory activity in Swiss albino mouse macrophage assessed as inhibition of LPS-induced IL1-beta production at 10 ug/ml treated 30 mins before LPS challenge measured after 24 hrs by ELISA. It counts as functional. The method in brief:
as §1
Regarding `COc1cc([C@H]2Oc3c(OC)c([N+](=O)[O-])c4ccc(=O)oc4c3O[C@@H]2CO)c([N+](=O)[O-])cc1OC`, the inhibition at 10 µg/mL amounted to 70.2%.

In the case of `COc1cc([C@H]2Oc3c(OC)c(Br)c4ccc(=O)oc4c3O[C@@H]2COC(C)=O)ccc1O`, the inhibition at 10 µg/mL was 58.8%.

As for `COc1ccc([C@H]2Oc3c(OC)c(Cl)c4ccc(=O)oc4c3O[C@@H]2CO)cc1OC`, the inhibition at 10 µg/mL is 40.1%.

`COc1ccc([C@H]2Oc3c(OC)c(Br)c4ccc(=O)oc4c3O[C@@H]2CO)cc1OC`: the inhibition at 10 µg/mL came to 44.7%.

In the case of `COc1cc([C@H]2Oc3c(OC)c([N+](=O)[O-])c4ccc(=O)oc4c3O[C@@H]2CO[N+](=O)[O-])c([N+](=O)[O-])cc1OC`, the inhibition at 10 µg/mL came out at 53.3%.

Take `COc1cc([C@H]2Oc3c(OC)cc4ccc(=O)oc4c3O[C@@H]2COC(C)=O)ccc1O` [DURANTIN A]: the inhibition at 10 µg/mL stood at 74.8%.

For `COc1cc([C@H]2Oc3c(OC)c([N+](=O)[O-])c4ccc(=O)oc4c3O[C@@H]2COC(C)=O)ccc1OC(C)=O`, the inhibition at 10 µg/mL came out at 65.3%.

The next test can be described thus: Antiinflammatory activity in Swiss albino mouse macrophage assessed as inhibition of LPS-induced IL1-beta production at 1 ug/ml treated 30 mins before LPS challenge measured after 24 hrs by ELISA. The class given is functional. The method in brief: as §1
As to `COc1cc([C@H]2Oc3c(OC)c([N+](=O)[O-])c4ccc(=O)oc4c3O[C@@H]2CO)c([N+](=O)[O-])cc1OC`, the inhibition at 1 µg/mL is 72%.

For the molecule `COc1cc([C@H]2Oc3c(OC)c(Br)c4ccc(=O)oc4c3O[C@@H]2COC(C)=O)ccc1O`, the inhibition at 1 µg/mL is 55.3%.

As for `O=C(O)Cc1ccccc1Nc1c(Cl)cccc1Cl` [DICLOFENAC SODIUM], the inhibition at 1 µg/mL amounted to 38.5%.

On to `COc1ccc([C@H]2Oc3c(OC)c(Cl)c4ccc(=O)oc4c3O[C@@H]2CO)cc1OC`, for which the inhibition at 1 µg/mL is 59.2%.

For the molecule `COc1ccc([C@H]2Oc3c(OC)c(Br)c4ccc(=O)oc4c3O[C@@H]2CO)cc1OC`, the inhibition at 1 µg/mL worked out at 50.1%.

As to `COc1cc([C@H]2Oc3c(OC)c([N+](=O)[O-])c4ccc(=O)oc4c3O[C@@H]2CO[N+](=O)[O-])c([N+](=O)[O-])cc1OC`, the inhibition at 1 µg/mL came to 59.1%.

For the molecule `COc1cc([C@H]2Oc3c(OC)cc4ccc(=O)oc4c3O[C@@H]2COC(C)=O)ccc1O` [DURANTIN A], the inhibition at 1 µg/mL was found to be 109%.

As to `COc1cc([C@H]2Oc3c(OC)c([N+](=O)[O-])c4ccc(=O)oc4c3O[C@@H]2COC(C)=O)ccc1OC(C)=O`, the inhibition at 1 µg/mL was determined as 70.4%.
